Data published in ChEMBL document CHEMBL1154321, “Benzoxazole piperidines as selective and potent somatostatin receptor subtype 5 antagonists” (Bioorg Med Chem Lett, 2009).
Values after ≈ are worked out from the molar mass of the structure shown.

Key:
[1] = target: Somatostatin receptor type 4 (Homo sapiens, UniProt P31391); test: Displacement of SST14 from human recombinant SST4 receptor
Procedure, shortened: (§1)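 Membranes prepared by sonication from cells expressing the SST receptor subtype, incubated with radiolabeled 11-Tyr SST-14 tracer and test compound at varying concentrations; non-labeled SST-14 defined non-specific binding. Incubation stopped by glass-fiber filtration, bound radioactivity counted; IC50 for half-maximal binding inhibition estimated and Ki derived.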

[2] = target: Somatostatin receptor type 1 (Homo sapiens, UniProt P30872); test: Displacement of SST14 from human recombinant SST1 receptor; procedure, shortened: as §1
Homo sapiens = organism: Homo sapiens; test: Selectivity ratio of Ki for human histamine H1 receptor to Ki for human SST5 receptor
[3] = Solubility in phosphate buffer at pH 6.5 by lyophilization solubility assay; type: physicochemical
Procedure, shortened: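 Lyophilized DMSO stock solutions redissolved in 50 mM phosphate buffer, pH 6.5; solubility read spectrophotometrically.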

[4] = target: 5-hydroxytryptamine receptor 2B (Homo sapiens, UniProt P41595); test: Binding affinity to human 5HT2B receptor
[5] = target: Somatostatin receptor type 2 (Homo sapiens, UniProt P30874); test: Displacement of SST14 from human recombinant SST2 receptor; procedure, shortened: as §1
[6] = target: Somatostatin receptor type 3 (Homo sapiens, UniProt P32745); test: Displacement of SST14 from human recombinant SST3 receptor; procedure, shortened: as §1
Histamine H1 receptor = Histamine H1 receptor (Homo sapiens, UniProt P35367); test: Binding affinity to human histamine H1 receptor
[7] = sPermeability by PAMPA; type: ADME; details: read-out: permeability
Procedure, shortened: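 Parallel artificial membrane permeation; Pe categorized as low (<0.1), medium (0.1–1.0) or high (>1.0).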

[8] = target: T1, Somatostatin receptor type 5 (Homo sapiens, UniProt P35346); test: Displacement of SST14 from human recombinant SST5 receptor expressed in CHO cells by radioligand binding assay; type: cell-based; procedure, shortened: as §1
[9] = Octanol-TAPSO partition coefficient, log D at pH 7.4 by spectrophotometry; type: physicochemical; details: octanol/TAPSO buffer
Procedure, shortened: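 Spectrophotometric log D in 1-octanol/50 mM TAPSO buffer, pH 7.4, containing 5% (v/v) DMSO.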

[10] = Clearance in Wistar rat administered as single dose; type: ADME, organism-based; details: in vivo
[11] = Oral bioavailability in Wistar rat administered as single dose; type: ADME, organism-based; details: in vivo
[12] = Volume of distribution at steady state in Wistar rat administered as single dose; type: ADME, organism-based; details: in vivo, read-out: Vdss
[13] = Terminal half-life in Wistar rat administered as single dose; type: ADME, organism-based; details: in vivo, read-out: beta t1/2 (converted)
[14] = target: Voltage-gated inwardly rectifying potassium channel KCNH2 (Homo sapiens, UniProt Q12809); test: (§2) Inhibition of human ERG expressed in CHO cells by patch clamp technique; type: cell-based
[15] = target: T1, Somatostatin receptor type 5; test: Antagonist activity at human SST5 receptor expressed in CHO cells assessed as inhibition of forskolin-induced cAMP release by TR-FRET assay; type: functional, cell-based
Procedure, shortened: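 Transfected cells incubated with forskolin, 0.15 nM SST-14 and test compound at varying concentrations; cellular cAMP measured by FRET-based assay. IC50 taken as concentration half-maximally reversing the SST-14 effect, read from concentration-versus-cAMP curves.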

[16] = Dissociation constant, pKa by spectrophotometry; type: physicochemical
hERG (KCNH2) = hERG (KCNH2) (Homo sapiens, UniProt Q12809); test: as §2; type: cell-based; details: human, CHO cells expressing human ERG

Chain of Voltage-gated inwardly rectifying potassium channel KCNH2 (Q12809 whole entry): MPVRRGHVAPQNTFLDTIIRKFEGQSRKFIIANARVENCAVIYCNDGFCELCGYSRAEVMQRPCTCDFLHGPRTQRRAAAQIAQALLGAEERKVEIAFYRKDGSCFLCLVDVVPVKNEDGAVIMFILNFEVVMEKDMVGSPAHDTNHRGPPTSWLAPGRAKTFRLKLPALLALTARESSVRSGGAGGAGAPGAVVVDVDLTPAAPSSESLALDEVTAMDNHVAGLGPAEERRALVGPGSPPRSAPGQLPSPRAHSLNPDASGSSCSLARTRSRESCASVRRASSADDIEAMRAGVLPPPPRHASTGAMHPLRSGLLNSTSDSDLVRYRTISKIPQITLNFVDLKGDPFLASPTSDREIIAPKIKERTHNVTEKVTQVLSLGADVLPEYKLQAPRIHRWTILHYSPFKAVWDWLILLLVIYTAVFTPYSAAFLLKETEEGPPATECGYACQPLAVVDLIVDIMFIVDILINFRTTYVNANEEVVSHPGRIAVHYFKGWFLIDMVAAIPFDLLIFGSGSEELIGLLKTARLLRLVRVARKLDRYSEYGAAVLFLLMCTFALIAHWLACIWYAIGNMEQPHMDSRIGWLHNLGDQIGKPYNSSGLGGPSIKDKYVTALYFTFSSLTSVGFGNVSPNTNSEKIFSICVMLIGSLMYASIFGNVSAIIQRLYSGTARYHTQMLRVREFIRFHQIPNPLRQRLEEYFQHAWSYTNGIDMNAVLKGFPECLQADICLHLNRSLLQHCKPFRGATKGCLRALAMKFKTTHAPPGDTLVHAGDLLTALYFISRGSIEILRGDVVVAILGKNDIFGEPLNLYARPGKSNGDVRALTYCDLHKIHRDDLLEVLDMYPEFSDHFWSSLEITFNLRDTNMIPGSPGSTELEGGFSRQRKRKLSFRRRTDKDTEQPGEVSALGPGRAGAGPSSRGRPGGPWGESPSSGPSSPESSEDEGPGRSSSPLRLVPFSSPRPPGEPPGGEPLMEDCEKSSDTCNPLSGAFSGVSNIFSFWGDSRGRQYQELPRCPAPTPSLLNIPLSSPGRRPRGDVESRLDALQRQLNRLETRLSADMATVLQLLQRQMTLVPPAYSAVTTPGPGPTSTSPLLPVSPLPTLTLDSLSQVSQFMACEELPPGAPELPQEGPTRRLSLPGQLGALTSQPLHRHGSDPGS
Chain of Histamine H1 receptor (P35367 whole entry): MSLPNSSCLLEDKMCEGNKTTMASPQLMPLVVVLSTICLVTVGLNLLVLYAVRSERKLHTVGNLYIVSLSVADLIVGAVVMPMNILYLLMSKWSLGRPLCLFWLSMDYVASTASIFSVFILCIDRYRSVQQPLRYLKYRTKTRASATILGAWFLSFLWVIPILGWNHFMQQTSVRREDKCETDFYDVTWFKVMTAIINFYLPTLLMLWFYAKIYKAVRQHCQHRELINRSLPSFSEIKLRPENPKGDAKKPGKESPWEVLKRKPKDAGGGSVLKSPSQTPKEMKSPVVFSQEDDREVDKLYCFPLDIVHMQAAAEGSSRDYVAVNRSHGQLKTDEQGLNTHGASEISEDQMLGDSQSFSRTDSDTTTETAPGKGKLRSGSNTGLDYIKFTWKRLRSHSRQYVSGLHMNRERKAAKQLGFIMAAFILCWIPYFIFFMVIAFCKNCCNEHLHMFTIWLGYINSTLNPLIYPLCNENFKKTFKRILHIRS
T1 sequence (P35346 whole entry): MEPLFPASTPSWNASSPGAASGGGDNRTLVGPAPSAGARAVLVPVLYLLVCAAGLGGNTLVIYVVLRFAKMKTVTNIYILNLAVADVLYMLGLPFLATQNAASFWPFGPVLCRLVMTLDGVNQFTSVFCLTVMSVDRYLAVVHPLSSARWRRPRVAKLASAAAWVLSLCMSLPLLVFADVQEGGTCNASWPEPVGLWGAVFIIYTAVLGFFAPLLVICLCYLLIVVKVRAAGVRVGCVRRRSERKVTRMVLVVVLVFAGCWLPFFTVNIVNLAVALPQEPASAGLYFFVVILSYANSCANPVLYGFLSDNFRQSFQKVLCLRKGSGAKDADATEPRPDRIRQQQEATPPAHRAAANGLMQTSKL
Chain of Somatostatin receptor type 2 (P30874 whole entry): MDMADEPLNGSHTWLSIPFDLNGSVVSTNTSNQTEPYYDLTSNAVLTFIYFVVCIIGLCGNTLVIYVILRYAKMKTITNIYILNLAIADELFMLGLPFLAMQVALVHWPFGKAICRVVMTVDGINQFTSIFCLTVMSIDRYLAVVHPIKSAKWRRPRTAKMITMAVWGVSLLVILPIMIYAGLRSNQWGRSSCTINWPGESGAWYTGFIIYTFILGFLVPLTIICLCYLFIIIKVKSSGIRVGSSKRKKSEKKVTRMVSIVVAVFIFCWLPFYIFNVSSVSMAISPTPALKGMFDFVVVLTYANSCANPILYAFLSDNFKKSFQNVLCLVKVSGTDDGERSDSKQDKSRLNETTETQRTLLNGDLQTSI
Chain of 5-hydroxytryptamine receptor 2B (P41595 whole entry): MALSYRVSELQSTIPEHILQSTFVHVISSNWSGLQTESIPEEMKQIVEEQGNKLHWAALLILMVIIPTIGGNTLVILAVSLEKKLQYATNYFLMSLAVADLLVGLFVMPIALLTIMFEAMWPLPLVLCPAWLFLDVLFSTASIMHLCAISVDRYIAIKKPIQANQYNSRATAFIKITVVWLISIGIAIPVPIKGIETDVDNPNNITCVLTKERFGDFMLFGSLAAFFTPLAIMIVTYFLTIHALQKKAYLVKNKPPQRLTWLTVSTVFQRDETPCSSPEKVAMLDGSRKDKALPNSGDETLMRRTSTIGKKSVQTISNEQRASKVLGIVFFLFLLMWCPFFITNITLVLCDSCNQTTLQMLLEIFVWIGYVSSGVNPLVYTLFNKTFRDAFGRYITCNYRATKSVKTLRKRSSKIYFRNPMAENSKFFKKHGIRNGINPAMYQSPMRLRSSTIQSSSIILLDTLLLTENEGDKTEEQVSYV
Chain of Somatostatin receptor type 1 (P30872 whole entry): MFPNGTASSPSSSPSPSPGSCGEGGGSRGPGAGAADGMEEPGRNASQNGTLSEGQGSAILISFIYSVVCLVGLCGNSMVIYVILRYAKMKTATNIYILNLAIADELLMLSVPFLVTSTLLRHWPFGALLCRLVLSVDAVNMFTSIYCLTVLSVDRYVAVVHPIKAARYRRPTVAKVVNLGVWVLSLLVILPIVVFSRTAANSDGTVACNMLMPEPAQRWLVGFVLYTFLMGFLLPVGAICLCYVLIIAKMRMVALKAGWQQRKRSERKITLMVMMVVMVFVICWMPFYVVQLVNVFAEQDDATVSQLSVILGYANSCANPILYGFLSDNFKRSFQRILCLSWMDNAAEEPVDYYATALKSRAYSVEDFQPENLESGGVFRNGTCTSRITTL
Chain of Somatostatin receptor type 3 (P32745 whole entry): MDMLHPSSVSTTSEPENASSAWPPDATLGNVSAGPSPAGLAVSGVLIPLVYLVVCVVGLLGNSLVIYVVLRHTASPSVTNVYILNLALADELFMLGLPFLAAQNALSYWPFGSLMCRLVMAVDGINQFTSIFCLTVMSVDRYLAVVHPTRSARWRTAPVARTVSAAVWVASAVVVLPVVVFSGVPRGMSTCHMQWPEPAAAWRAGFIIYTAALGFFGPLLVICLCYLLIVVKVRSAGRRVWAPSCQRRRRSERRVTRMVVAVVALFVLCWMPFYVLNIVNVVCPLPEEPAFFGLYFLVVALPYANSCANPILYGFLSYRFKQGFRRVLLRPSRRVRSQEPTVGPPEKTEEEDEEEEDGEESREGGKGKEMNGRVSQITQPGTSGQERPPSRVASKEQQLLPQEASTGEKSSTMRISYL
Chain of Somatostatin receptor type 4 (P31391 whole entry): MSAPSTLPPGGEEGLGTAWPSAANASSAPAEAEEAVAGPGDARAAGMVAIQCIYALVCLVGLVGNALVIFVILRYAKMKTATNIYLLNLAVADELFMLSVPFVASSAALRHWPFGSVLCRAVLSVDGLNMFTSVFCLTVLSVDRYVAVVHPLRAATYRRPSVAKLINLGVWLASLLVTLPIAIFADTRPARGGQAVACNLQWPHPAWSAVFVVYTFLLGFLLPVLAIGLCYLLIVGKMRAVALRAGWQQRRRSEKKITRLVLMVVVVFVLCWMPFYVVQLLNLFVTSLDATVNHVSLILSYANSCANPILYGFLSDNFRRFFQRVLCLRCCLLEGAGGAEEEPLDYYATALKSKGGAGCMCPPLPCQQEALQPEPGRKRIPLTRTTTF

| Ki [1] [µM] | Ki [2] [µM] | Ratio Ki (Homo sapiens) | solubility [3] [µg/mL] | Ki [4] [µM] | Ki [5] [µM] | Ki [6] [µM] | Ki (Histamine H1 receptor) [µM] | Papp [7] [×10⁻⁶ cm/s] | Ki [8] [µM] | logD [9] | clearance [10] [mL/min/kg] | bioavailability [11] [%] | Vd [12] [L/kg] | half-life [13] [h] | IC50 [15] [µM] | pKa [16] | SMILES | IC50 [14] [µM] | IC50 (hERG (KCNH2)) [µM] |
| --- | --- | --- | --- | --- | --- | --- | --- | --- | --- | --- | --- | --- | --- | --- | --- | --- | --- | --- | --- |
| > 10 | – | 18 | 212 (≈ 469 µM) | 0.094 | > 10 | > 10 | 3.6 | 2.05 | 0.199 | 3.02 | – | – | – | – | – | 7.76 | CCOc1cc(CN2CCC(Nc3nc4ccccc4o3)CC2)cc(OC2CCOCC2)c1 | – | – |
| > 10 | – | – | 148 (≈ 324 µM) | – | > 10 | > 10 | – | 1.61 | 0.008 | 2.96 | 28 | 38 | 3.3 | 2.5 | – | 7.72 | CCOc1cc(CN2CCC(Nc3nc4cc(C(N)=O)ccc4o3)CC2)cc(OCC)c1F | 0.43 | – |
| > 10 | – | 5.5 | 32 (≈ 66.3 µM) | > 10 | > 10 | > 10 | 1.37 | 2.45 | 0.252 | 2.78 | – | – | – | – | – | 7.61 | CCOc1cc(CN2CCC(Nc3nc4cc(Cl)c(S(N)(=O)=O)cc4o3)CC2)ccc1F | – | – |
| > 10 | > 10 | – | 6 (≈ 13.1 µM) | – | > 10 | > 10 | – | 2.89 | 0.018 | 1.33 | 20 | 39 | 1.5 | 2.4 | 0.072 | – | CCOc1cc(CN2CCC(Nc3nc4ccc(C(=O)O)cc4o3)CC2)cc(OCC)c1F | – | – |

More lines, now with the values behind:

| SMILES | Ki [1] [µM] | Ki [2] [µM] | Ratio Ki (Homo sapiens) | solubility [3] [µg/mL] | Ki [4] [µM] | Ki [5] [µM] | Ki [6] [µM] | Ki (Histamine H1 receptor) [µM] | Papp [7] [×10⁻⁶ cm/s] | Ki [8] [µM] | logD [9] | clearance [10] [mL/min/kg] | bioavailability [11] [%] | Vd [12] [L/kg] | half-life [13] [h] | IC50 [15] [µM] | pKa [16] | IC50 [14] [µM] | IC50 (hERG (KCNH2)) [µM] |
| --- | --- | --- | --- | --- | --- | --- | --- | --- | --- | --- | --- | --- | --- | --- | --- | --- | --- | --- | --- |
| CCOc1cc(CN2CCC(Nc3nc4cc(NC(=O)C5CCC5)ccc4o3)CC2)ccc1OC | > 10 | 4.95 | 5.1 | > 638 | > 10 | > 10 | > 10 | 0.923 | 1.1 | 0.182 | 2.64 | – | – | – | – | – | – | – | – |
| CCOc1cc(CN2CCC(Nc3nc4cc(C(=O)O)ccc4o3)CC2)cc(OCC)c1Cl | > 10 | 4.5 | > 200 | 14 (≈ 29.5 µM) | – | > 10 | > 10 | – | 2.09 | 0.003 | 1.82 | 18 | 12 | 1.8 | 4.9 | – | – | > 10 | – |
| CCOc1cc(CN2CCC(Nc3nc4ccc(C(=O)O)cc4o3)CC2)ccc1Cl | > 10 | > 10 | – | 7 (≈ 16.3 µM) | – | > 10 | > 10 | – | 3.6 | 0.023 | 1.39 | 27 | 57 | 4.3 | 3.1 | 0.098 | – | > 10 | – |
| CCOc1cc(CN2CCC(Nc3nc4cc(S(N)(=O)=O)ccc4o3)CC2)cc(OCC)c1N | – | 1.75 | 200 | 335 (≈ 684 µM) | – | – | – | 2.6 | – | – | 1.62 | – | – | – | – | – | 8.28 | – | – |
| CCOc1cc(CN2CCC(Nc3nc4ccccc4o3)CC2)ccc1OC | > 10 | – | 5.2 | – | 0.041 | > 10 | > 10 | – | – | – | – | 84 | 6 | 4.1 | 0.7 | – | 8.3 | – | < 0.1 |
| CCOc1cc(CN2CCC(Nc3nc4cc(S(N)(=O)=O)ccc4o3)CC2)ccc1OC | > 10 | – | 1 | > 614 | – | > 10 | > 10 | 0.52 | 1.64 | 0.529 | 1.51 | 103 | 4 | 8.2 | 1.7 | – | 8.05 | – | 3.5 |
| CCOc1cc(CN2CCC(Nc3nc4ccccc4o3)CC2)ccc1Cl | > 10 | – | 2.4 | 44 (≈ 114 µM) | 0.074 | > 10 | > 10 | 0.266 | 0.49 | – | 3.44 | – | – | – | – | – | 7.63 | – | – |
